Experimental data as given in ChEMBL document CHEMBL3045973, “Synthesis and insecticidal activity of novel 4beta-halogenated benzoylamino podophyllotoxins against Pieris rapae Linnaeus” (2002).
Active and inactive are the calls of the source. No cut-off for these calls is given here.

What was measured:
Pieris rapae [1] = test: Insecticidal activity against fifth-instar larvae of Pieris rapae fed on compound treated cabbage leaf assessed as delay in metamorophosis at 250 ppm dipped for 3 secs relative to control; assay type: functional, organism-based
Summary of the method: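 Fifth-instar P. rapae larvae dosed by the leaf-dipping method at 250 ppm. Development time from larva to adulthood was compared with a control group.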

Pieris rapae [2] = test: Insecticidal activity against fifth-instar larvae of Pieris rapae fed on compound treated cabbage leaf assessed as inhibition of reproduction in pupated adultoids at 250 ppm dipped for 3 secs relative to control; assay type: functional, organism-based
Pieris rapae [3] = test: Insecticidal activity against fifth-instar larvae of Pieris rapae fed on compound treated cabbage leaf assessed as immobilization at 250 ppm dipped for 3 secs measured after 48 hr relative to control; assay type: functional, organism-based
Pieris rapae [4] = test: Insecticidal activity against fifth-instar larvae of Pieris rapae fed on compound treated cabbage leaf assessed as loss of body fluid at 250 ppm dipped for 3 secs measured after 48 hr relative to control; assay type: functional, organism-based
Pieris rapae [5] = test: Insecticidal activity against fifth-instar larvae of Pieris rapae fed on compound treated cabbage leaf assessed as paralysis at 250 ppm dipped for 3 secs measured after 48 hr relative to control; assay type: functional, organism-based
Pieris rapae [6] = test: Insecticidal activity against fifth-instar larvae of Pieris rapae fed on compound treated cabbage leaf assessed as change in spontaneous movement at 250 ppm dipped for 3 secs measured after 24 hr relative to control; assay type: functional, organism-based
Pieris rapae [7] = test: Insecticidal activity against fifth-instar larvae of Pieris rapae fed on compound treated cabbage leaf assessed as mortality at 250 ppm dipped for 3 secs measured after 15 days (reference value: 10 1.22%); assay type: functional
Pieris rapae [8] = test: Insecticidal activity against fifth-instar larvae of Pieris rapae fed on compound treated cabbage leaf assessed as mortality at 250 ppm dipped for 3 secs measured after 10 days (reference value: 6.67 1.56%); assay type: functional
Pieris rapae [9] = test: Insecticidal activity against fifth-instar larvae of Pieris rapae fed on compound treated cabbage leaf assessed as mortality at 250 ppm dipped for 3 secs measured after 5 days (reference value: 0%); assay type: functional

With `COc1cc([C@@H]2c3cc4c(cc3[C@@H](NC(=O)c3ccccc3F)[C@H]3COC(=O)[C@H]23)OCO4)cc(OC)c1OC` the Activity (Pieris rapae [1]) was “Active”, the Activity (Pieris rapae [2]) was “Active” and the Activity (Pieris rapae [3]) was “Active”. For the same compound, the Activity (Pieris rapae [4]) was “Active”, the Activity (Pieris rapae [5]) was “Active” and the Activity (Pieris rapae [6]) was “Active”. It also gave a mortality (Pieris rapae [7]) of 68.42%, a mortality (Pieris rapae [8]) of 46.41% and a mortality (Pieris rapae [9]) of 22.68%.

`CCOP(=S)(OCC)Oc1ccc([N+](=O)[O-])cc1` [PARATHION] showed a mortality (Pieris rapae [9]) of 100%.

With `COc1cc([C@@H]2c3cc4c(cc3[C@H](O)[C@H]3COC(=O)[C@H]23)OCO4)cc(OC)c1OC` [PODOFILOX] the Activity (Pieris rapae [1]) was “Active”, the Activity (Pieris rapae [2]) was “Active” and the Activity (Pieris rapae [3]) was “Active”. For the same compound, the Activity (Pieris rapae [4]) was “Active”, the Activity (Pieris rapae [5]) was “Active” and the Activity (Pieris rapae [6]) was “Active”. For the same compound, the mortality (Pieris rapae [7]) was 74.74%, the mortality (Pieris rapae [8]) was 53.36% and the mortality (Pieris rapae [9]) was 34.02%.

`COc1cc([C@@H]2c3cc4c(cc3[C@@H](NC(=O)c3ccc(Cl)cc3)[C@H]3COC(=O)[C@H]23)OCO4)cc(OC)c1OC` was tested, and the Activity (Pieris rapae [1]) was “Active”, the Activity (Pieris rapae [2]) was “Active” and the Activity (Pieris rapae [3]) was “Active”. The Activity (Pieris rapae [4]) was “Active”, the Activity (Pieris rapae [5]) was “Active” and the Activity (Pieris rapae [6]) was “Active”. It also gave a mortality (Pieris rapae [7]) of 94.95%, a mortality (Pieris rapae [8]) of 72.08% and a mortality (Pieris rapae [9]) of 36.84%.

For `COc1cc([C@@H]2c3cc4c(cc3[C@@H](NC(=O)c3ccccc3Cl)[C@H]3COC(=O)[C@H]23)OCO4)cc(OC)c1OC`, the Activity (Pieris rapae [1]) was “Active”, the Activity (Pieris rapae [2]) was “Active” and the Activity (Pieris rapae [3]) was “Active”. For the same compound, the Activity (Pieris rapae [4]) was “Active”, the Activity (Pieris rapae [5]) was “Active” and the Activity (Pieris rapae [6]) was “Active”. It also gave a mortality (Pieris rapae [7]) of 65.56%, a mortality (Pieris rapae [8]) of 36.36% and a mortality (Pieris rapae [9]) of 4.54%.

In the case of `COc1cc([C@@H]2c3cc4c(cc3[C@@H](NC(=O)c3cccc(F)c3)[C@H]3COC(=O)[C@H]23)OCO4)cc(OC)c1OC`, the Activity (Pieris rapae [1]) is reported as “Active”, the Activity (Pieris rapae [2]) is reported as “Active” and the Activity (Pieris rapae [3]) is reported as “Active”. For the same compound, the Activity (Pieris rapae [4]) was “Active”, the Activity (Pieris rapae [5]) was “Active” and the Activity (Pieris rapae [6]) was “Active”. It also gave a mortality (Pieris rapae [7]) of 86.7%, a mortality (Pieris rapae [8]) of 49.46% and a mortality (Pieris rapae [9]) of 18.57%.

For `COc1cc([C@@H]2c3cc4c(cc3[C@@H](NC(=O)c3ccccc3Br)[C@H]3COC(=O)[C@H]23)OCO4)cc(OC)c1OC`, the Activity (Pieris rapae [1]) was “Active”, the Activity (Pieris rapae [2]) was “Active” and the Activity (Pieris rapae [3]) was “Active”. For the same compound, the Activity (Pieris rapae [4]) was “Active”, the Activity (Pieris rapae [5]) was “Active” and the Activity (Pieris rapae [6]) was “Active”. It also gave a mortality (Pieris rapae [7]) of 74.74%, a mortality (Pieris rapae [8]) of 44.78% and a mortality (Pieris rapae [9]) of 4.35%.

For `COc1cc([C@@H]2c3cc4c(cc3[C@@H](NC(=O)c3ccc(Br)cc3)[C@H]3COC(=O)[C@H]23)OCO4)cc(OC)c1OC`, the Activity (Pieris rapae [1]) was “Active”, the Activity (Pieris rapae [2]) was “Active” and the Activity (Pieris rapae [3]) was “Active”. For the same compound, the Activity (Pieris rapae [4]) was “Active”, the Activity (Pieris rapae [5]) was “Active” and the Activity (Pieris rapae [6]) was “Active”. The mortality (Pieris rapae [7]) was 85.97%, the mortality (Pieris rapae [8]) was 51.85% and the mortality (Pieris rapae [9]) was 14.81%.

For `COc1cc([C@@H]2c3cc4c(cc3[C@@H](NC(=O)c3cccc(I)c3)[C@H]3COC(=O)[C@H]23)OCO4)cc(OC)c1OC`, the Activity (Pieris rapae [1]) was “Active”, the Activity (Pieris rapae [2]) was “Active” and the Activity (Pieris rapae [3]) was “Active”. For the same compound, the Activity (Pieris rapae [4]) was “Active”, the Activity (Pieris rapae [5]) was “Active” and the Activity (Pieris rapae [6]) was “Active”. It also gave a mortality (Pieris rapae [7]) of 69.69%, a mortality (Pieris rapae [8]) of 40.71% and a mortality (Pieris rapae [9]) of 8.35%.

For `COc1cc([C@@H]2c3cc4c(cc3[C@@H](NC(=O)c3ccc(I)cc3)[C@H]3COC(=O)[C@H]23)OCO4)cc(OC)c1OC`, the Activity (Pieris rapae [1]) was “Active”, the Activity (Pieris rapae [2]) was “Active” and the Activity (Pieris rapae [3]) was “Active”. For the same compound, the Activity (Pieris rapae [4]) was “Active”, the Activity (Pieris rapae [5]) was “Active” and the Activity (Pieris rapae [6]) was “Active”. The mortality (Pieris rapae [7]) was 73.87%, the mortality (Pieris rapae [8]) was 48.28% and the mortality (Pieris rapae [9]) was 20.73%.

`COc1cc([C@@H]2c3cc4c(cc3[C@@H](NC(=O)c3ccccc3I)[C@H]3COC(=O)[C@H]23)OCO4)cc(OC)c1OC` was tested, and the Activity (Pieris rapae [1]) was “Active”, the Activity (Pieris rapae [2]) was “Active” and the Activity (Pieris rapae [3]) was “Active”. The Activity (Pieris rapae [4]) was “Active”, the Activity (Pieris rapae [5]) was “Active” and the Activity (Pieris rapae [6]) was “Active”. For the same compound, the mortality (Pieris rapae [7]) was 69.69%, the mortality (Pieris rapae [8]) was 48.36% and the mortality (Pieris rapae [9]) was 12.62%.

For `COc1cc([C@@H]2c3cc4c(cc3[C@@H](NC(=O)c3cccc(Cl)c3)[C@H]3COC(=O)[C@H]23)OCO4)cc(OC)c1OC`, the Activity (Pieris rapae [1]) was “Active”, the Activity (Pieris rapae [2]) was “Active” and the Activity (Pieris rapae [3]) was “Active”. The Activity (Pieris rapae [4]) was “Active”, the Activity (Pieris rapae [5]) was “Active” and the Activity (Pieris rapae [6]) was “Active”. For the same compound, the mortality (Pieris rapae [7]) was 94.73%, the mortality (Pieris rapae [8]) was 54.25% and the mortality (Pieris rapae [9]) was 16.56%.

With `COc1cc([C@@H]2c3cc4c(cc3[C@@H](NC(=O)c3ccc(F)cc3)[C@H]3COC(=O)[C@H]23)OCO4)cc(OC)c1OC` the Activity (Pieris rapae [1]) was “Active”, the Activity (Pieris rapae [2]) was “Active” and the Activity (Pieris rapae [3]) was “Active”. For the same compound, the Activity (Pieris rapae [4]) was “Active”, the Activity (Pieris rapae [5]) was “Active” and the Activity (Pieris rapae [6]) was “Active”. It also gave a mortality (Pieris rapae [7]) of 66.76%, a mortality (Pieris rapae [8]) of 44.74% and a mortality (Pieris rapae [9]) of 11.11%.

`COc1cc([C@@H]2c3cc4c(cc3[C@@H](NC(=O)c3cccc(Br)c3)[C@H]3COC(=O)[C@H]23)OCO4)cc(OC)c1OC` was tested, and the Activity (Pieris rapae [1]) was “Active”, the Activity (Pieris rapae [2]) was “Active” and the Activity (Pieris rapae [3]) was “Active”. The Activity (Pieris rapae [4]) was “Active”, the Activity (Pieris rapae [5]) was “Active” and the Activity (Pieris rapae [6]) was “Active”. The mortality (Pieris rapae [7]) was 85.42%, the mortality (Pieris rapae [8]) was 69.23% and the mortality (Pieris rapae [9]) was 46.15%.

For `COc1cc([C@@H]2c3cc4c(cc3[C@@H](N)[C@H]3COC(=O)[C@H]23)OCO4)cc(OC)c1OC` [4BETA-NH2-PODOPHYLLOTOXIN], the Activity (Pieris rapae [1]) was “Active”, the Activity (Pieris rapae [2]) was “Active” and the Activity (Pieris rapae [3]) was “Active”. For the same compound, the Activity (Pieris rapae [4]) was “Active”, the Activity (Pieris rapae [5]) was “Active” and the Activity (Pieris rapae [6]) was “Active”. The mortality (Pieris rapae [7]) was 49.48%, the mortality (Pieris rapae [8]) was 36.43% and the mortality (Pieris rapae [9]) was 21.69%.
